Published values from different studies.
Compare with care: the assays were run in different laboratories.
Observed: enzyme activity
Mode: inhibitor
rep main protease: Replicase polyprotein 1ab, main protease (rep, Severe acute respiratory syndrome coronavirus 2, UniProt P0DTD1)
rep papain-like protease: Replicase polyprotein 1ab, papain-like protease (rep, Severe acute respiratory syndrome coronavirus 2, UniProt P0DTD1)

The inhibition of Cn1c(=O)n(C)c2cc(CNc3ccc4c(c3)OCO4)ccc21 is reported as 22.3% (rep main protease; 20 µM).
For Cn1c(C(=O)Nc2ccc3c(c2)OCCO3)cc2c(=O)n3ccccc3nc21, the inhibition was 42% (rep main protease; 10 µM).
With C/N=c1\nc(-c2ccccc2)n(-c2ccccc2)s1 the inhibition was 96.7% (rep main protease; 20 µM).
COc1cc(C)cc2c1C(=O)C=CC2=O gave an inhibition of 75.6% (rep main protease; 1 µM).
For COc1cc(O)c2c(=O)c(O)c(-c3ccc(O)c(O)c3)oc2c1, the inhibition was 52% (rep main protease; 20 µM).
O=c1oc2c(O)c(O)cc3c(=O)oc4c(O)c(O)cc1c4c23 gave an inhibition of greater than 50% (rep main protease; FRET; 10 µM; 10 min).
Oc1cc(O)c2c(c1)OC(c1ccc(O)c(O)c1)C(O)C2 (stereo not drawn) gave an inhibition of 22.6% (rep main protease; 20 µM).
With O=C1NCc2c1cccc2C(=O)N[C@H](CNC(=O)c1ccnc2[nH]ncc12)c1ccccc1 the inhibition was 10% (rep main protease; 5 µM).
The inhibition of CCc1ccc(NC(=O)c2cc3c(=O)n4ccccc4nc3n2C)cc1 is reported as 49% (rep main protease; 100 µM).
For Cc1c(-c2cnccn2)ssc1=S, the inhibition was 97.6% (rep main protease; 20 µM).
Cc1ccc(NC(=O)c2cc3c(=O)n4cccc(C)c4nc3n2C)cc1Cl has an inhibition of 16% (rep main protease; 10 µM).
COc1ccc(OC)c2c1C(=O)C=CC2=O has an inhibition of 75.1% (rep main protease; 1 µM).
With COc1cc(/C=C/C(=O)CC(=O)/C=C/c2ccc(O)c(OC)c2)ccc1O the inhibition was greater than 50% (rep main protease; FRET; 10 µM; 10 min).
The inhibition of Clc1nc2ccccc2cc1/C=N\c1ccc(Br)nc1 is reported as 3.5% (rep papain-like protease; 10 µM).
The inhibition of COCOc1cc(C)cc2c1C(=O)C=CC2=O is reported as 79.6% (rep main protease; 10 µM).
With Clc1nc2ccccc2cc1/C=N\c1ccc(-c2nc3ccccc3[nH]2)cc1 the inhibition was 3.9% (rep papain-like protease; 10 µM).
For O=C1C=CC(=O)c2c(O)cccc21, the inhibition was 20.3% (rep main protease; 0.1 µM).
The inhibition of COc1cc(CC(C)NCc2cc(NC(=O)c3ccccn3)cc(C(=O)N(C)C)c2)ccc1O (stereo not drawn) is reported as 5.47% (rep main protease; 100 µg/mL).
O=c1cc(-c2ccc(O)cc2)oc2cc(O)c(O)c(O)c12 gave an inhibition of 102% (rep main protease; 100 µM).
The inhibition of S=c1[nH]c2ccccc2s1 is reported as 63.6% (rep main protease; 20 µM).
For O=C(NC[C@H](NC(=O)c1cncc2sccc12)c1ccc2ccccc2c1)c1cocn1, the inhibition was 19.1% (rep main protease; 5 µM).
CC[C@H](NC(=O)OCc1ccccc1)C(=O)N[C@H](C(=O)N[C@@H](Cc1ccccc1)C(=O)N(C)N(C#N)CCC(N)=O)C(C)(C)C has an inhibition of 100% (rep main protease; fluorescence; 50 µM; pH 7.2).
C=C[C@@H]1C[C@]1(NC(=O)[C@@H]1C[C@@H]2CN1C(=O)[C@H](C(C)(C)C)NC(=O)O[C@@H]1C[C@H]1CCCCCc1nc3ccc(OC)cc3nc1O2)C(=O)NS(=O)(=O)C1CC1.O gave an inhibition of 1.19% (rep main protease; 20 µM).
The inhibition of Cc1cc(OCc2ccccc2)c2c(c1)C(=O)C=CC2=O is reported as 91.1% (rep main protease; 1 µM).
Cn1c(C(=O)Nc2ccc(Cl)cc2)cc2c(=O)n3ccccc3nc21 gave an inhibition of 33% (rep main protease; 100 µM).
With CCC(=O)Oc1cccc2c1C(=O)C=CC2=O the inhibition was 35% (rep main protease; 0.1 µM).
For COc1ccc2nc(Cl)c(/C=N/c3ccc(-c4nc5ccccc5[nH]4)cc3)cc2c1, the inhibition was 13.5% (rep papain-like protease; 100 µM).
The inhibition of O=C1C=CC(=O)c2ccccc21 is reported as 97.7% (rep main protease; 10 µM).
For CC1=C2CC(C(=O)N[C@@H]3CN(C(=O)c4cc5ccccc5o4)Cc4nccn4C3)=CN=C2NN1, the inhibition was 11.3% (rep main protease; 5 µM).
O=c1cc(-c2ccccc2)oc2cc(O)c(O)c(O)c12 has an inhibition of 87% (rep main protease; 10 µM).
For Cc1cccn2c(=O)c3cc(C(=O)Nc4ccc(N(C)C)cc4)n(C)c3nc12, the inhibition was 8.7% (rep main protease; 10 µM).
O=C(NCc1cccnc1)Nc1csc([N+](=O)[O-])c1 gave an inhibition of 4.45% (rep main protease; 20 µM).
COc1cc(C[C@@H](C)[C@@H](C)Cc2cc(O)c(OC)c(OC)c2)cc(O)c1OC has an inhibition of 58% (rep main protease; FRET; 8 µM).
With CCOC(=O)COc1cc(C)cc2c1C(=O)C=CC2=O the inhibition was 94.6% (rep main protease; 1 µM).
O=C(/C=C/c1ccc(O)c(O)c1)OC1CC(OC(=O)/C=C/c2ccc(O)c(O)c2)(C(=O)O)CC(O)C1O (stereo not drawn) gave an inhibition of 87.3% (rep main protease; 100 µM).
The inhibition of CC1(C)CC(Nc2ccc(Nc3ccccc3)cc2)CC(C)(C)N1 is reported as 27.8% (rep main protease; 20 µM).
For N=C(N)c1ccc2cc(OC(=O)c3ccc(N=C(N)N)cc3)ccc2c1, the inhibition was 13% (rep main protease; 10 µM).
With C[C@@H]1O[C@@H](O[C@@H]2[C@@H](O)[C@H](OCCc3ccc(O)c(O)c3)O[C@H](CO)[C@H]2OC(=O)/C=C/c2ccc(O)c(O)c2)[C@H](O)[C@H](O)[C@H]1O the inhibition was 97% (rep main protease; 100 µM).
The inhibition of O=c1c(O)c(-c2cc(O)c(O)c(O)c2)oc2cc(O)ccc12 is reported as 94.9% (rep main protease; 20 µM).
The inhibition of Cc1cc(NC(=O)c2cc3c(=O)n4cccc(C)c4nc3n2C)ccc1Br is reported as 30% (rep main protease; 10 µM).
With CC[C@@H](C)[C@@H](NC(=O)[C@@H](CCC(=O)O)NC(=O)[C@H](NC(=O)[C@@H](CCC(N)=O)NC(=O)[C@H]1CCCN1C(=O)[C@@H](CCC(N)=O)NC(=O)[C@@H](Cc1c[nH]c2ccccc12)NC(C)=O)C(C)C)C(=O)N[C@H](CO)C(=O)N[C@H](CCC(N)=O)C(=O)N[C@H](CO)C(=O)N1CCC[C@@H]1C(=O)N[C@H](Cc1c[nH]c2ccccc12)C(=O)N[C@H](CO)C(=O)N[C@H](Cc1c[nH]cn1)C(=O)N1CCC[C@@H]1C(=O)N[C@H](CO)C(=O)N[C@H](CCCNC(=N)N)C(N)=O the inhibition was 100% (rep main protease; fluorescence; 140 µM).
The inhibition of Cn1cc2c(n1)c(=O)n(Cc1ccc(F)cc1)c1nn(CCOc3ccc(F)cc3)c(=O)n21 is reported as 13% (rep main protease; 20 µM).
For COc1c(-c2ccc(O)c(CC=C(C)C)c2)oc2cc(O)cc(O)c2c1=O, the inhibition was 16.9% (rep main protease; 8 µM).
COc1cc([C@H]2OC[C@H]3[C@@H]2CO[C@H]3c2ccc(OC)c(OC)c2)ccc1O has an inhibition of 8.5% (rep papain-like protease; 50 µM).
Oc1ccc([C@H]2COc3cc(O)ccc3C2)cc1 gave an inhibition of 18.5% (rep main protease; 50 µM).
With CCn1nc2n(Cc3ccc(F)cc3)c(=O)c3nn(C)cc3n2c1=O the inhibition was 15.5% (rep main protease; 20 µM).
With O=c1c(O)c(-c2ccccc2)oc2cc(O)cc(O)c12 the inhibition was 25 to 50% (rep main protease; FRET; 10 µM; 10 min).
O=C(Oc1cncc(Cl)c1)c1cc2c(Cl)cc(Cl)cc2[nH]1 gave an inhibition of 100% (rep main protease; fluorescence; 10 µM; pH 7.2).
COC(=O)C1=CO[C@@H](O[C@@H]2O[C@H](CO)[C@@H](O)[C@H](O)[C@H]2O)[C@@H]2[C@@H](C)[C@@H](O)C[C@H]12 gave an inhibition of -1.7% (rep papain-like protease; 50 µM).
With CC[C@H](NC(=O)OCc1ccccc1)C(=O)N[C@H](C(=O)N[C@@H](CC(C)C)C(=O)N(C)N(C#N)CCC(N)=O)C(C)(C)C the inhibition was 100% (rep main protease; fluorescence; 50 µM; pH 7.2).
Cc1ccc2nc(Cl)c(C=Nc3cc(Br)ccn3)cc2c1 has an inhibition of 23.9% (rep papain-like protease; 100 µM).
